The record followed here is ChEMBL document CHEMBL1156073, “Hydroxamic acids as a novel family of serine racemase inhibitors: mechanistic analysis reveals different modes of interaction with the pyridoxal-5'-phosphate cofactor” (J Med Chem, 2009).

A short description of data set [1]: Binding affinity to 30 mM pyridoxal-5'-phosphate assessed as formation of PLP-aldimine by ESI-MS analysis.
The nature of data set [2]: Binding affinity to pyridoxal-5'-phosphate assessed as formation of PLP-aldoxime by ESI-MS analysis. In short, it runs like this: (§1)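 Compound weighed into PLP stock at about 1:1 molar ratio with PLP, with or without 200 mM ammonium sulfate pH 8.0. Mixture diluted 40- to 100-fold in water and analysed by ESI-MS in negative ion mode.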
The nature of data set [3]: Chemical stability assessed as hydrolysis-associated hydroxylamine formation at 0.5 mM after 1 hr in phosphate buffer of pH 7.4. It is filed as physicochemical. To be noted: pH 7.4, 1 h, 500 µM. In short, it runs like this:
(§2)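 Compound at 0.5 mM or 0.05 mM, diluted from fresh 10 mM stocks, held in 100 mM phosphate buffer pH 8.0 or 7.4 at room temperature for 0, 30 or 60 min. Picrylsulfonic acid then added; released hydroxylamine read as absorbance at 494 nm 15 min later.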

In data set [4] the target is T1, Serine racemase (Mus musculus) (UniProt Q9QZX7).
T1 sequence (whole entry): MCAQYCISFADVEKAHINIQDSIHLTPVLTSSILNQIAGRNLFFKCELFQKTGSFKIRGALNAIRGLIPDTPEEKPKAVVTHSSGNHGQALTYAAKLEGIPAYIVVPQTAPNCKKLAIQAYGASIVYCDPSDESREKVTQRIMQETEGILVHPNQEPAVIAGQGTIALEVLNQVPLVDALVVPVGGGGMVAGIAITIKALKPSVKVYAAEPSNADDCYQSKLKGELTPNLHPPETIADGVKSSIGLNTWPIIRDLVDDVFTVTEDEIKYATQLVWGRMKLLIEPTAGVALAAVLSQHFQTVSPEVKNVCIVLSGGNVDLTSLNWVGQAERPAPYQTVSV
In words: Inhibition of mouse recombinant serine racemase expressed in Escherichia coli MC1061 assessed as formation of D-serine at 5 mM after 30 mins by HPLC analysis. In short, it runs like this: (§3)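 Mouse SR (E. coli MC1061, arabinose-induced, three-step chromatography, ~90% pure) incubated in pH 8.0 buffer with 10 μM PLP, 1 mM ATP, 1 mM MgCl2, 5 mM DTT. Screening used 5 mM L-serine and 5 mM test compound; IC50 runs varied inhibitor at 5 mM L-serine. 30 min at 37 C, stopped with 0.3 M HClO4; D-serine quantified by HPLC. Duplicate or triplicate runs.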

Data set [5] can be described thus: Binding affinity to pyridoxal-5'-phosphate assessed as formation of syn- and anti-PLP-aldoxime by NMR spectroscopy. In short, it runs like this:
(§4)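 Compound and PLP solutions prepared in 100 mM phosphate buffer in D2O, pD held near 8.0; chemical shifts followed by NMR after mixing.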

Data set [6] in a line: Binding affinity to pyridoxal-5'-phosphate assessed as formation of PLP-aldoxime at 5 mM after 1 hr by UV/vis spectroscopy. In short, it runs like this: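 PLP and compound solutions in 100 mM phosphate buffer pH 8.0 mixed 1:1, giving 300 μM PLP and 5 mM compound final. Incubated 1 h at room temperature, then absorbance scanned from 310 to 500 nm.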
The nature of data set [7]: Chemical stability assessed as hydrolysis-associated hydroxylamine formation at 0.5 mM after 1 hr in phosphate buffer of pH 8. In kind it is physicochemical. To be noted: pH 8, 1 h, 500 µM. In short, it runs like this: as §2
Data set [8] is described as follows: Binding affinity to pyridoxal-5'-phosphate assessed as formation of syn- and anti-PLP-aldoxime after 20 hrs by NMR spectroscopy. In short, it runs like this: as §4
A short description of data set [9]: Chemical stability assessed as hydrolysis-associated hydroxylamine formation at 0.05 mM after 1 hr in phosphate buffer of pH 8. In kind it is physicochemical. To be noted: pH 8, 1 h, 50 µM. In short, it runs like this: as §2
The nature of data set [10]: Chemical stability assessed as hydrolysis-associated hydroxylamine formation at 0.05 mM after 1 hr in phosphate buffer of pH 7.4. In kind it is physicochemical. As to conditions: pH 7.4, 1 h, 50 µM. In short, it runs like this: as §2
Data set [11] deals with T2, Serine racemase (Mus musculus, UniProt Q9QZX7).
T2 sequence (Q9QZX7 whole entry): T1 sequence (whole entry)
In words: Inhibition of mouse recombinant serine racemase expressed in Escherichia coli MC1061 assessed as formation of D-serine after 30 mins by HPLC analysis. In short, it runs like this: as §3

For data set [12], the target named is T2, Serine racemase. In words: Inhibition of mouse recombinant serine racemase transfected in bacterial expression system.
Data set [13] addresses T1, Serine racemase (Mus musculus). The data set can be described thus: Inhibition of mouse recombinant serine racemase expressed in Escherichia coli MC1061 assessed as formation of D-serine at 5 mM in phosphate buffer of pH 8 treated for 15 to 20 mins before addition of substrate by HPLC analysis in presence of 10 uM PLP.
For data set [14], the target named is T3, Serine racemase (Homo sapiens) (UniProt Q9GZT4).
T3 sequence (whole entry): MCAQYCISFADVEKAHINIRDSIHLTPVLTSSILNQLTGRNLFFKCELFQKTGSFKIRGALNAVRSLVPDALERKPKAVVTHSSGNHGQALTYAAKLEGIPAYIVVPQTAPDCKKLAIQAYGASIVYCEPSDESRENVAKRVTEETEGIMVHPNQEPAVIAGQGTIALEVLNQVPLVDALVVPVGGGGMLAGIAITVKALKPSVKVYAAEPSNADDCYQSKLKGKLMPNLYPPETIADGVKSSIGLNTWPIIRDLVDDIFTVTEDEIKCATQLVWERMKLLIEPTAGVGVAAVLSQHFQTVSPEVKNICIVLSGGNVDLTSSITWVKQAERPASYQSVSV
The data set can be described thus: Inhibition of human recombinant serine racemase assessed as formation of D-serine at 5 mM in phosphate buffer of pH 8 treated for 15 to 20 mins before addition of substrate by HPLC analysis in presence of 10 uM PLP. In short, it runs like this: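 Recombinant human SR assayed as for mouse SR: pH 8.0 buffer with 10 μM PLP, 1 mM ATP, 1 mM MgCl2, 5 mM DTT, 5 mM L-serine and 5 mM compound. Incubated 30 min at 37 C, stopped with HClO4; D-serine measured by HPLC.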

A short description of data set [15]: Inhibition of broad-range bacterial transaminase assessed as formation of L-glutamic acid at 5 mM in phosphate buffer of pH 8 treated for 15 to 20 mins before addition of substrate by HPLC analysis in presence of 10 uM PLP. In short, it runs like this:
(§5)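 Enzyme in 50 mM phosphate buffer pH 8.0 with 10 μM PLP, preincubated with 5 mM inhibitor at room temperature for 15-20 min. Substrate added near KM: alanine racemase 5 mM D-alanine (L-alanine formed); SDH 50 mM L-serine (SDH partially purified, ~50%, from E. coli BL21-RIL); transaminase 5 mM L-aspartic acid plus 5 mM α-ketoglutarate. Products analysed by HPLC.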

The target in data set [16] is T4, Alanine racemase (Geobacillus stearothermophilus) (UniProt P10724).
T4 sequence (whole entry): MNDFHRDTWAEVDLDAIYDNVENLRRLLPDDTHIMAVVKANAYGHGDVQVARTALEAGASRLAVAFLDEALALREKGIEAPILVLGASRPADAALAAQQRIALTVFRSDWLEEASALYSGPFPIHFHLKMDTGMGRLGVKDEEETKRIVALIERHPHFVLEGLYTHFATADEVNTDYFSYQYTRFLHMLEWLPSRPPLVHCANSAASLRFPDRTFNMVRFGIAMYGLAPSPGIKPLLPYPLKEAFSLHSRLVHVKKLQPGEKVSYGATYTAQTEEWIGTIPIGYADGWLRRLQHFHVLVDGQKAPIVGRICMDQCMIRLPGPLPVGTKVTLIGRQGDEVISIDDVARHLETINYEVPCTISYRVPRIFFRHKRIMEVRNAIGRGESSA
The data set can be described thus: Inhibition of Bacillus stearothermophilus alanine racemase assessed as formation of L-alanine at 5 mM in phosphate buffer of pH 8 treated for 15 to 20 mins before addition of substrate by HPLC analysis in presence of 10 uM PLP. In short, it runs like this:
as §5

The target of data set [17] is T5, L-serine dehydratase/L-threonine deaminase (Rattus norvegicus) (UniProt P09367).
T5 sequence (whole entry): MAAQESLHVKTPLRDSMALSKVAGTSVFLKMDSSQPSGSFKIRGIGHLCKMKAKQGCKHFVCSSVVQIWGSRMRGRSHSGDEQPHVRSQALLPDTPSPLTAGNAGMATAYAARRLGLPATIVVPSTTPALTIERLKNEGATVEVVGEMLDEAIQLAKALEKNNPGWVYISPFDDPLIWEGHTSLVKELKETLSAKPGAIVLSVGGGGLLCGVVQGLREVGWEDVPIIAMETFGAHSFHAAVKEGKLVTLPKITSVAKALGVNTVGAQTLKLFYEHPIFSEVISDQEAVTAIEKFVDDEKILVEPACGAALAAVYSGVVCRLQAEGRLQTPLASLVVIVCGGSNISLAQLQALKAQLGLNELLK
The data set can be described thus: Inhibition of rat SDH expressed in Escherichia coli BL21-RIL assessed as formation of pyruvate at 5 mM in phosphate buffer of pH 8 treated for 15 to 20 mins before addition of substrate by HPLC analysis in presence of 10 uM PLP. In short, it runs like this: as §5

Data set [18] is described as follows: Binding affinity to pyridoxal-5'-phosphate assessed as compound remaining after 12 days by NMR spectroscopy. In short, it runs like this:
as §4

Data set [19] can be described thus: Binding affinity to pyridoxal-5'-phosphate assessed as formation of PLP-aldimine at active site by ESI-MS analysis. In short, it runs like this:
as §1

Data set [20] deals with T1, Serine racemase (Mus musculus). In words: Inhibition of mouse recombinant serine racemase expressed in Escherichia coli MC1061 assessed as formation of D-serine after 30 mins by Linewaver-burk and Eadie-Hofstee plot analysis. In short, it runs like this: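 Mouse SR racemization at varied L-serine and inhibitor concentrations, pH 8.0, 10 μM PLP, 30 min at 37 C. End-point HPLC measured D-serine peak area relative to a glycine internal standard, in triplicate. Global nonlinear fit followed by linear transformation.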

Data set [21] concerns the target T3, Serine racemase (Homo sapiens). The data set can be described thus: Inhibition of human recombinant serine racemase assessed as formation of D-serine at 5 mM treated for 15 to 20 mins before addition of substrate by HPLC analysis in presence of increasing concentration of PLP.
Data set [22] concerns the target T1, Serine racemase (Mus musculus). The data set can be described thus: Inhibition of mouse recombinant serine racemase expressed in Escherichia coli MC1061 assessed as formation of D-serine at 5 mM treated for 15 to 20 mins before addition of substrate by HPLC analysis in presence of increasing concentration of PLP.

Calls of active or inactive are those of the source. The rule behind the calls is not given here.

`N[C@@H](CO)C(=O)O`: the outcome in data set [1] was Active.

For the compound `O=C(CCCCC(=O)NO)NO`, the outcome in data set [2], in data set [5], in data set [6] and in data set [8] was inactive. The Stability result in [3] and in data set [7] was “Stable” in each case. In data set [4], the inhibition entry was “inactive”.

In the case of `O=C(CCCC(=O)NO)NO` [GLUTARODIHYDROXAMIC ACID], the result in data set [2], in data set [6] and in [8] was Active. The Stability result in data set [9] and in data set [10] was “Unstable” in each case. For the same compound, at Serine racemase [11], the IC50 was 170 µM.

`NCC(=O)O`: the result in data set [1] was Active.

Consider `CC(=O)NO`, for which the outcome in data set [2] and in data set [6] was inactive. In [4], the inhibition entry is “inactive”. The outcome in data set [5] was Active.

In the case of `O=C(CCCCCCC(=O)NO)NO` [SUBEROHYDROXAMIC ACID], the result in data set [2], in data set [5] and in data set [8] was inactive. Further, the Stability entry in data set [3] and in data set [7] was “Stable” in each case. Besides, in data set [4], the inhibition result is “inactive”.

In the case of `Nc1ccc(C(=O)NO)cc1`, in data set [4], the inhibition result was “inactive”.

On to `O=C(O)CC(=O)O` [MALONIC ACID], for which the Ki on Serine racemase [12] turned out to be 71 µM.

Take `O=C(NO)C(=O)NO`: the inhibition result in data set [13], in [4], in data set [14], in data set [15], in data set [16] and in [17] was “inactive” each time. Further, the outcome in [2], in data set [5] and in data set [6] was inactive. Further, the Stability entry in data set [3] and in [7] was “Stable” in each case. Moreover, the Activity in [18] is 20%.

For `O=C(NO)c1ccc([N+](=O)[O-])cc1`, the inhibition entry in [4] is “inactive”.

Consider `CC(O)C(N)C(=O)NO` (centres undefined), for which the inhibition entry in data set [4] is “inactive”. Besides, the result in data set [1] was Active. Further, in data set [19], the outcome was inactive.

Turning to `O=C(CCCCCCC(=O)Nc1ccccc1)NO`, the inhibition result in data set [4] is “inactive”. In addition, the outcome in data set [5] was Active. For the same compound, in data set [6], the result was inactive.

For the compound `O=C(NO)c1ccc(Cl)cc1`, the inhibition entry in data set [4] was “inactive”.

Consider `NCC(=O)NO`, for which, in data set [4], the inhibition entry was “inactive”. In addition, in [1], the outcome was Active. Besides, the result in data set [19] was inactive.

As for `N[C@@H](C(=O)O)[C@H](O)C(=O)O`, the Ki at Serine racemase [12] is 43 µM.

Regarding `O=C(CCC(=O)NO)NO` [SUCCINODIHYDROXAMIC ACID], the inhibition entry in data set [13] is “Active”. Moreover, the result in data set [2], in data set [5] and in data set [6] was Active. In addition, the Stability result in [9] and in data set [10] was “Unstable” throughout. For the same compound, in data set [20], the Ki turned out to be 3.6 µM. Also, the inhibition entry in data set [21] and in data set [22] was “inactive” each time. The IC50 on Serine racemase [11] was 90 µM.

As to `NC(CO)C(=O)NO` (centres undefined), the inhibition entry in data set [4] is “inactive”. For the same compound, the result in data set [1] was Active. Moreover, the outcome in [19] was inactive.
